# Data: ChEMBL document CHEMBL2203081 (Bioorg Med Chem Lett, 2012)
# Assays:
# [1] = target: Cyclin-dependent kinase-like 2 (Homo sapiens) (UniProt Q92772); assay: Inhibition of CDKL2 assessed as residual activity at 10 uM relative to control
# [2] = target: Ribosomal protein S6 kinase alpha-5 (Homo sapiens) (UniProt O75582); assay: Inhibition of MSK1 assessed as residual activity at 10 uM
# [3] = target: Serine/threonine-protein kinase RIO2 (Homo sapiens) (UniProt Q9BVS4); assay: Inhibition of RIOK2 assessed as residual activity at 10 uM relative to control
# [4] = target: Insulin receptor-related protein (Homo sapiens) (UniProt P14616); assay: Inhibition of IRR assessed as residual activity at 1 uM
# Method in brief: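 Radioactivity-based enzymatic activity assay of the named kinase, run as part of a 131-kinase specificity panel at the National Centre for Protein Kinase Profiling (Dundee). Residual activity was read at the stated single inhibitor concentration.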
# [5] = target: Ephrin type-A receptor 7 (Homo sapiens) (UniProt Q15375); assay: Inhibition of EPHA7 assessed as residual activity at 10 uM relative to control
# Method in brief: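 Competition kinase-binding assay (KINOMEscan) across a non-redundant panel of 329 kinases beyond the radiometric panel; residual binding expressed relative to control.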
# [6] = target: Tyrosine-protein kinase Tec (Homo sapiens) (UniProt P42680); assay: Inhibition of TEC assessed as residual activity at 10 uM relative to control
# [7] = target: Serine/threonine-protein kinase Nek6 (Homo sapiens) (UniProt Q9HC98); assay: Inhibition of NEK6 assessed as residual activity at 10 uM relative to control
# [8] = target: T1, Ephrin type-B receptor 2 (Homo sapiens) (UniProt P29323); assay: Inhibition of EPH-B2 assessed as residual activity at 1 uM
# T1 sequence (whole entry): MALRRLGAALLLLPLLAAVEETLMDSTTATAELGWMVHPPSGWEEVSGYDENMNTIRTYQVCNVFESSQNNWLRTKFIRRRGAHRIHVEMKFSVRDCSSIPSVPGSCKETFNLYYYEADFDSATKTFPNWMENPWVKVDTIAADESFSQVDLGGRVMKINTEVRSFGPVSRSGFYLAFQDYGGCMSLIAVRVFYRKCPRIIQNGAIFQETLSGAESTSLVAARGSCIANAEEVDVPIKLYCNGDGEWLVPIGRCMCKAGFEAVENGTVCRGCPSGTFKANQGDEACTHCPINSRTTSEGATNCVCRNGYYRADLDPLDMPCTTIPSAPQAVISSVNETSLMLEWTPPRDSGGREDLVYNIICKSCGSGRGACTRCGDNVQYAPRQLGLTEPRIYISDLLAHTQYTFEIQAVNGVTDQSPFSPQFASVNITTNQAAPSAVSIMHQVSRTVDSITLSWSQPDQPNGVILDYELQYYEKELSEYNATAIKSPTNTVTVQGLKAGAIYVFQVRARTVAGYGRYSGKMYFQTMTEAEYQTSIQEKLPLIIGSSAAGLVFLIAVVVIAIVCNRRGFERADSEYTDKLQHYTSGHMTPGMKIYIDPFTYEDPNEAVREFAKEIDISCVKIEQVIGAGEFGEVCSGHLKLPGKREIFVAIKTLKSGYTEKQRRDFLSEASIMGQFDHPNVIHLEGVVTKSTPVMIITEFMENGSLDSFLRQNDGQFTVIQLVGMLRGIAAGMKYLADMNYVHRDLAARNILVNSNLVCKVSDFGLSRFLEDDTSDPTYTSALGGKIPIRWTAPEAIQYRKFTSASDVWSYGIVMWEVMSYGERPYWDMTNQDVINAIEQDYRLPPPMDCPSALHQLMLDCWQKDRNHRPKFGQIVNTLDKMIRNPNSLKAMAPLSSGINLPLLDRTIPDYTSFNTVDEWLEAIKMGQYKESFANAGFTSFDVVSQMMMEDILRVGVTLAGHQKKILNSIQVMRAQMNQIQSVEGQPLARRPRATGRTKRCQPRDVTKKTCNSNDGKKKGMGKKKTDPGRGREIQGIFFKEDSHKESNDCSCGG
# Method in brief: (§1)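 Standard radioactivity-based enzymatic kinase assays on a 131-kinase panel run by the Dundee profiling service; residual kinase activity recorded.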
# [9] = target: Serine/threonine-protein kinase N2 (Homo sapiens) (UniProt Q16513); assay: Inhibition of PRK2 assessed as residual activity at 10 uM
# [10] = target: Inhibitor of nuclear factor kappa-B kinase subunit alpha (Homo sapiens) (UniProt O15111); assay: Inhibition of IKK-alpha assessed as residual activity at 10 uM relative to control
# [11] = target: SRSF protein kinase 1 (Homo sapiens) (UniProt Q96SB4); assay: Inhibition of SRPK1 assessed as residual activity at 1 uM
# [12] = target: Serine/threonine-protein kinase OSR1 (Homo sapiens) (UniProt O95747); assay: Inhibition of OSR1 assessed as residual activity at 10 uM relative to control
# [13] = target: Cyclin-dependent kinase 11B (Homo sapiens) (UniProt P21127); assay: Inhibition of CDC2L1 assessed as residual activity at 10 uM relative to control
# [14] = target: T1, Ephrin type-B receptor 2 (Homo sapiens); assay: Inhibition of EPH-B2 assessed as residual activity at 10 uM; method in brief: as §1
# [15] = target: T2, NUAK family SNF1-like kinase 1 (Homo sapiens) (UniProt O60285); assay: Inhibition of NUAK1 assessed as residual activity at 1 uM
# T2 sequence (whole entry): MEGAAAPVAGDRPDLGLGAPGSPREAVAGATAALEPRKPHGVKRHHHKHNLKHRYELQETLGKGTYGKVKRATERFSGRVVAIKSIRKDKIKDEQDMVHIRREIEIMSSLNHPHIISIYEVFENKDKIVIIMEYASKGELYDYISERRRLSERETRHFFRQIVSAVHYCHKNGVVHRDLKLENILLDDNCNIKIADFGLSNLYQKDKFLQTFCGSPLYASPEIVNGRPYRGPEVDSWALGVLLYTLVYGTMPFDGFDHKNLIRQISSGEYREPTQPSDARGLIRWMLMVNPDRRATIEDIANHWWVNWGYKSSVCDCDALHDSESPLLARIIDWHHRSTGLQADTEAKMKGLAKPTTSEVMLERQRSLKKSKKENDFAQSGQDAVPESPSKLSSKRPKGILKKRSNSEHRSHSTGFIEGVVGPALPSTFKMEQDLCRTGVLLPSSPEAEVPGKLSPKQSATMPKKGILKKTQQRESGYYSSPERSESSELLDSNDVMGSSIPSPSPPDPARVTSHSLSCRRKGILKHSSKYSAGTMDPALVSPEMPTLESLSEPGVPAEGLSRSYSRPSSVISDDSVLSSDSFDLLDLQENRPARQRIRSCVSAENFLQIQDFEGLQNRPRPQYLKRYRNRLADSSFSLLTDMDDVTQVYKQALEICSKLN
# [16] = target: Serine/threonine-protein kinase 33 (Homo sapiens) (UniProt Q9BYT3); assay: Inhibition of STK33 assessed as residual activity at 1 uM
# [17] = test system: Receptor-type tyrosine-protein kinase FLT3 (Homo sapiens), P36888 [D835Y]; assay: Inhibition of FLT3 D835Y mutant assessed as residual activity at 10 uM relative to control
# Chain of Serine/threonine-protein kinase RIO2 (Homo sapiens) (Q9BVS4 whole entry, looked up): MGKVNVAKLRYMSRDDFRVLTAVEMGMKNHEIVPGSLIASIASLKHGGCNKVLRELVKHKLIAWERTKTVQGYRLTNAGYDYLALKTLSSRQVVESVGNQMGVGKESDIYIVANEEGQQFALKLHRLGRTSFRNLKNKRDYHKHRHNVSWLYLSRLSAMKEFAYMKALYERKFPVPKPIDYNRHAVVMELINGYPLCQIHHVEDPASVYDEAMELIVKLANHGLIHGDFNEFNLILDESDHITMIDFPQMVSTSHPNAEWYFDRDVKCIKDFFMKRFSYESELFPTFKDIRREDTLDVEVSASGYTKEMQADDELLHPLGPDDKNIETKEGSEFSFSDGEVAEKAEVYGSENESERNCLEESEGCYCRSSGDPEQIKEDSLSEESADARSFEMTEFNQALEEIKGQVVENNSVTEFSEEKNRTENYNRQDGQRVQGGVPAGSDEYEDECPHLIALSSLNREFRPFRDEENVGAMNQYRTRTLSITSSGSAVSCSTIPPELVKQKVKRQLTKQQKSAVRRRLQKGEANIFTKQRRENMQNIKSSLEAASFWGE
# Chain of Inhibitor of nuclear factor kappa-B kinase subunit alpha (Homo sapiens) (O15111 whole entry): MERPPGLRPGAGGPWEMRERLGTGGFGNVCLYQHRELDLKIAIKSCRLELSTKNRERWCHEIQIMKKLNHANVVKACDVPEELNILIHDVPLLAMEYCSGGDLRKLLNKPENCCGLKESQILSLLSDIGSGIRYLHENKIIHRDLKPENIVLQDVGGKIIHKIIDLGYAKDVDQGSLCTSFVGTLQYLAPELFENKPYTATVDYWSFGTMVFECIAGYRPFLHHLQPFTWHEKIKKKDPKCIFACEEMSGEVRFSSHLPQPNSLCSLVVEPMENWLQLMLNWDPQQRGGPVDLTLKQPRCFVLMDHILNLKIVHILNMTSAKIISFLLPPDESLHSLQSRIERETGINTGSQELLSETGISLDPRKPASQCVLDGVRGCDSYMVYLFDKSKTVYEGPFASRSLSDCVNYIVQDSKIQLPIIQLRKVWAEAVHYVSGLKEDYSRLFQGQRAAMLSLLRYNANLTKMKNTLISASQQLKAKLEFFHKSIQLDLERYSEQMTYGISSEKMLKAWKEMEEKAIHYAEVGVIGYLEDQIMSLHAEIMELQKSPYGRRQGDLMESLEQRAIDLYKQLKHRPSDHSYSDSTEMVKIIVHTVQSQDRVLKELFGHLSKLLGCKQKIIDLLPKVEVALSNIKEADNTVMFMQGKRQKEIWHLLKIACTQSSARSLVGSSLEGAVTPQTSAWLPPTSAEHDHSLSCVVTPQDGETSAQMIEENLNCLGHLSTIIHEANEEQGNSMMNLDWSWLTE
# Chain of Tyrosine-protein kinase Tec (Homo sapiens) (P42680 whole entry): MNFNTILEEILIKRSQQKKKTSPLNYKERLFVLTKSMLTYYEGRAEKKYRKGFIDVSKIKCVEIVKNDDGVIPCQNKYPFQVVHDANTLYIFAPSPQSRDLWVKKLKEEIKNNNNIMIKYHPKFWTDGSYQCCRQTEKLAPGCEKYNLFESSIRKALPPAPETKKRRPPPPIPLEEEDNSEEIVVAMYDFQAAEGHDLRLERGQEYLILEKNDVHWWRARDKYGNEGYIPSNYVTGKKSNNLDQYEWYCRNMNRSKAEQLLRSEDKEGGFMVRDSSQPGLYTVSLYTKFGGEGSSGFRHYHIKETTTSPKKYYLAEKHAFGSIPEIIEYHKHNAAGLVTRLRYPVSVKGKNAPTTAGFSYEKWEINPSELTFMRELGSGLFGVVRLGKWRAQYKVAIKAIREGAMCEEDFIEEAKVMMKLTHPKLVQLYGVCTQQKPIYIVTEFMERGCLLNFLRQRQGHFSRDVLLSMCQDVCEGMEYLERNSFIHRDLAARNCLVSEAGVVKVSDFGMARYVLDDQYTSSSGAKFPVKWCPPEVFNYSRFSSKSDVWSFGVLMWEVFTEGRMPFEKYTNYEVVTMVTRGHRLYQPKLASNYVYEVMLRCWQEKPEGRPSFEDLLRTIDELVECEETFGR
# Chain of Insulin receptor-related protein (Homo sapiens) (P14616 27-742 limits assumed): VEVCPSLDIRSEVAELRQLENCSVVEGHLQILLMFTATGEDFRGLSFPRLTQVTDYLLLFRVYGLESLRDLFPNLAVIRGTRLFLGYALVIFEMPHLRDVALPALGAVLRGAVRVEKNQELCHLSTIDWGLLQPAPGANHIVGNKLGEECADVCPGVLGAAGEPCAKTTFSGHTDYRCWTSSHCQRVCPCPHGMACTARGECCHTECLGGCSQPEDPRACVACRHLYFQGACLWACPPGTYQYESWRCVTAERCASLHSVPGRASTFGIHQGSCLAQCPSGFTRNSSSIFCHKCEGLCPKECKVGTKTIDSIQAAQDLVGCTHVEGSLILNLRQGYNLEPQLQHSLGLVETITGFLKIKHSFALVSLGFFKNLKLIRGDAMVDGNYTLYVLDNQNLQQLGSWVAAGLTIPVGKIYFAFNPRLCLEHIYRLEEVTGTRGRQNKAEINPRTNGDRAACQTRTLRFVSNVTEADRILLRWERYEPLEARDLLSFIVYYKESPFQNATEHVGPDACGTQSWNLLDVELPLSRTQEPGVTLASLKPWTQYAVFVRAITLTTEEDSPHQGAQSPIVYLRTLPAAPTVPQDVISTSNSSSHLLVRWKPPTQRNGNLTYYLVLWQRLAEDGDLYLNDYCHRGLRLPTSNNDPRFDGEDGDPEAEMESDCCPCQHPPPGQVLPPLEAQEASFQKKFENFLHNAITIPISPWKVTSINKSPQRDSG
# Chain of Insulin receptor-related protein (Homo sapiens) (P14616 747-1297 limits assumed): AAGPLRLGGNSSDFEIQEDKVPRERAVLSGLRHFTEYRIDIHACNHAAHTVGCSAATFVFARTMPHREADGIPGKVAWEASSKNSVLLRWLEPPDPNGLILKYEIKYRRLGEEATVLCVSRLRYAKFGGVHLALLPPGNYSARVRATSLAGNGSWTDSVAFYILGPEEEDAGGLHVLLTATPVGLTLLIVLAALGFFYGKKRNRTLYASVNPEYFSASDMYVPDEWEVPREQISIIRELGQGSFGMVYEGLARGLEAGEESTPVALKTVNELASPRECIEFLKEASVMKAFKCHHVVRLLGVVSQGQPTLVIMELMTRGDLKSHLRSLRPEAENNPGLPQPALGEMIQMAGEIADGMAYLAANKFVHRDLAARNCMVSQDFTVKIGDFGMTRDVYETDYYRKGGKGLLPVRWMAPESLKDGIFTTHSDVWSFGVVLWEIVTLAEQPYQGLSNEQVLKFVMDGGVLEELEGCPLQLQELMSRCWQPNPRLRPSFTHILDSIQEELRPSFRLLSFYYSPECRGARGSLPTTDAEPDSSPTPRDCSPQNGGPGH
# Chain of Ephrin type-A receptor 7 (Homo sapiens) (Q15375 28-998 limits assumed): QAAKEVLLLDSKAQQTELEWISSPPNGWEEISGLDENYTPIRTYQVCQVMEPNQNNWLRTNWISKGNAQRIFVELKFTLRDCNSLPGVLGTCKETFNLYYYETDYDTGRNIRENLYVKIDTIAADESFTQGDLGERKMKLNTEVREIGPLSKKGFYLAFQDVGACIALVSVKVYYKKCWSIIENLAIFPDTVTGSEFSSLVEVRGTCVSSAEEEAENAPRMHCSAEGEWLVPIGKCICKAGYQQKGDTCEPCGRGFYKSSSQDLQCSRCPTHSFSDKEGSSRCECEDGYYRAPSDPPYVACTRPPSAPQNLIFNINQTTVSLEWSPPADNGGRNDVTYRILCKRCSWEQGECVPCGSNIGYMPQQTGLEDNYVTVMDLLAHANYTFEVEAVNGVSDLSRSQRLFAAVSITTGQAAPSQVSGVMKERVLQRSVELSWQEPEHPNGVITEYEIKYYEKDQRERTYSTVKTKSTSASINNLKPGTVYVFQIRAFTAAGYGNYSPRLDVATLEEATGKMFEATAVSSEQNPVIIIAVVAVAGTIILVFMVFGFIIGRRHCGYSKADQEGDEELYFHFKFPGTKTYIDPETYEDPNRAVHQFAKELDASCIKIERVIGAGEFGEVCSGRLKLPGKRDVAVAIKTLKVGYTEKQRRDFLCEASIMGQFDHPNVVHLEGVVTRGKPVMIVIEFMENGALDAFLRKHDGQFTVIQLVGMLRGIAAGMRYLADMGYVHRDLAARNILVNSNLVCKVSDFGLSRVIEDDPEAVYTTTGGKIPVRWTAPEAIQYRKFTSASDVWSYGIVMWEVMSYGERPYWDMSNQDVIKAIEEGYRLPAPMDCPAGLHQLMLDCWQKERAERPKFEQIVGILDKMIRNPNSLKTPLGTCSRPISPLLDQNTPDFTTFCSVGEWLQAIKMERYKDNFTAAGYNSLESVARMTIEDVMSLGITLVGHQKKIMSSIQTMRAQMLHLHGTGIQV
# Chain of Ribosomal protein S6 kinase alpha-5 (Homo sapiens) (O75582 whole entry, looked up): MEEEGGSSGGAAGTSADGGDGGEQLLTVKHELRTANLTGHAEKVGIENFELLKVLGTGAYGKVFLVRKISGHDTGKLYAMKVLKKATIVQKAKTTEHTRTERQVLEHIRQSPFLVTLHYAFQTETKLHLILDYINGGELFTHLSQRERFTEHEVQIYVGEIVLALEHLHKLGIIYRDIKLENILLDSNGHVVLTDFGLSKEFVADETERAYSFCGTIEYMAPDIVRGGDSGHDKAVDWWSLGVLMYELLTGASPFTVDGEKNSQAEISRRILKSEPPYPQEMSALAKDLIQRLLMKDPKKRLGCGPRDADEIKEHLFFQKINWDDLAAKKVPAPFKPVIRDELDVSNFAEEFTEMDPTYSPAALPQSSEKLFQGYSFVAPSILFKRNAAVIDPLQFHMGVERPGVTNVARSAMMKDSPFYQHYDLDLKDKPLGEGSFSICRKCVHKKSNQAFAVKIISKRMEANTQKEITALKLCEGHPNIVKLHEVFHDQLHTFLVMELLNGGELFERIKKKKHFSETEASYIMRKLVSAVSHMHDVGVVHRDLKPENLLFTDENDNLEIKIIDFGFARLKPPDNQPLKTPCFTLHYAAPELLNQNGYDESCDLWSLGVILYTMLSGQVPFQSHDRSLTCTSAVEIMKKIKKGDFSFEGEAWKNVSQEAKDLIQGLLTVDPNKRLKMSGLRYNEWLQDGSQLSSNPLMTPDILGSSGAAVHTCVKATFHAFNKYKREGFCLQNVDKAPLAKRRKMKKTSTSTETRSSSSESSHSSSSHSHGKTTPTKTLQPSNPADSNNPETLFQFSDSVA
smiles,measurement,setting,value
O=C(Nc1cccnc1)c1cc(-c2ccnc(F)c2)ccc1OCc1ccccc1,Activity,[1],77%
same,Activity,[2],120%
same,Activity,[3],41%
same,Activity,[4],76%
same,Activity,[5],60%
same,Activity,[6],53%
same,Activity,[7],50%
same,Activity,[8],123%
same,Activity,[9],79%
same,Activity,[10],58%
same,Activity,[11],61%
same,Activity,[12],63%
same,Activity,[13],67%
same,Activity,[14],115%
same,Activity,[15],71%
same,Activity,[16],64%
same,Activity,[17],5.8%
